Test results published in publication PMC9177073 (Science Advances, 2022).
Structures can show the parent of a compound that is named as a salt. Residues, ends and D or L forms follow the SMILES beside them. *: point of attachment. Cbz = O=C(OCc1ccccc1)*

Tests used:
[1] = cited from earlier work; for ability to penetrate the blood-brain barrier: positive controls of PAMPA
proteasome activity = experiment: Proteasome activity in mouse tissue lysates after intraperitoneal injection; conditions: in vivo
[2] = target: proteasome (chymotrypsin-like) activity (Mus musculus, UniProt O55234); experiment: Proteasome peptidase activity in mouse brain lysates with inhibitor; assay type: biochemical; conditions: brains of 3-month-old mice, replicate samples incubated with inhibitor
Summary of the method: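 Mouse brain tissue lysed mechanically in reaction buffer, with buffer volume scaled to tissue weight; the supernatant was assayed. ATP-stimulated activity used 50 mM tris-HCl pH 7.8 with 1 mM MgCl2, 0.5 mM ATP and 1 mM DTT. ATP-independent activity used 50 mM tris-HCl pH 8.0 with 1 mM MgCl2 and 1 mM DTT. Proteasome inhibitor (1 μM) was added 5 min before starting with 50 μM Suc-LLVY-AMC.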

## NCCc1ccc(O)c(O)c1 [Dopamine, Dopamine hydrobromide]
[1]; negative control of PAMPA
  ability to cross the blood-brain barrier: unable to efficiently cross the blood-brain barrier

## CC(C)C[C@@H](C=O)NC(=O)[C@H](CC(C)C)NC(=O)[C@H](CC(C)C)NC(=O)OCc1ccccc1 [MG132, N-carbobenzyloxy-L-leucyl-L-leucyl-L-leucinal] (Cbz-Leu-Leu-Leu-aldehyde)
Proteasome activity
  effect of inhibitor on the TAT1-8,9TOD-induced increase of proteasome activity: could be blocked

## CC(C)C[C@H](NC(=O)[C@H](Cc1ccccc1)NC(=O)c1cnccn1)B(O)O [bortezomib]
[2]
  effect of inhibitor on increased proteasome activity of NSE-PSMB5 mouse brains: blocked

## CC(C)NCC(O)COc1cccc2ccccc12 (stereo not drawn) [propranolol, Propranolol hydrochloride]
[1]
  ability to penetrate the blood-brain barrier: known for their ability to penetrate the blood-brain barrier

## Tat^47–57: HIV-1 Tat-derived peptide, synthesized in-house, positive control of PAMPA
[1]
  ability to penetrate the blood-brain barrier: known for their ability to penetrate the blood-brain barrier

## dermorphin
[1]
  ability to penetrate the blood-brain barrier: known for their ability to penetrate the blood-brain barrier
